Screening results from PubChem BioAssay.
MRP reversal – reversal of MRP1-mediated doxorubicin resistance, primary screen, H69AR cells, doxorubicin co-treatment; differential viability (reversal), % at 10 µM; AID 602, 2007; H69AR cells + 2 uM doxorubicin, CellTiter-Glo, 72 h; 85,000 compounds, 0.04% hits;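 active means viability drop by adding the cancer drug above about 55%, with treated viability meeting a 40% cutoff, limit read from the data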;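 further: larger differential means the compound sensitizes cells more to doxorubicin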
MRP1 act – H69AR viability gain despite doxorubicin, primary screen, MRP-1 activator project, H69AR cells, CellTiter-Glo; viability increase, % at 10 µM; viability rescue; AID 799, 2007; 140,000 compounds, 0.61% hits;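 active means viability gain under doxorubicin at or above a set limit, the compound median plus 3 SD, cut at about 4.7% in these data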;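 further: MRP-1 overexpressing cells given doxorubicin 25 µM after compound pretreatment; 18-22 h compound pretreatment then 72 h with doxorubicin before readout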
Phagocyt inh – inhibitors of macrophage phagocytosis, primary screen, imaging, J774A.1 cells, IgG beads. J774A.1 macrophage IgG-bead phagocytosis. inhibition, % at 5 µM. 110,000 compounds, 0.07% hits;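 active means inhibition above the mean of the plate negative controls plus 5 SD, cut at about 13% in these data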;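 further: phagocytic index as fraction of beads internalized from green versus red external bead signal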
Yeast growth inh – growth inhibitors of yeast BB579 in restrictive medium, primary screen, yeast lifespan-shortening project, S. cerevisiae; OD615, 48 h; inhibition, % at 10 µM; 140,000 compounds, 0.51% hits; AID 804, 2007;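 active means inhibition above a set limit, 3 SD over the mean compound inhibition, cut at about 44% in these data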
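System: Saccharomyces cerevisiae DeaD strain BB579, replicative lifespan model yeast | Buffer or medium: Restrictive glucose-based CSMM-D medium | Times: 4 h preincubation and 48 h exposure at 30 °C | Detection: OD615 turbidity measurement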
Yeast lifespan up – compounds extending yeast replicative lifespan, primary screen, S. cerevisiae, OD615; S. cerevisiae growth with nicotinamide; deaD strain in restrictive glucose medium; 130,000 compounds, 0.68% hits; inhibition of the nicotinamide effect, % at 10 µM; AID 775, 2007;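 active means inhibition above a set limit, placed 3 SD over the median of all compounds, cut at about 26% in these data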
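Test system – modified budding yeast, DeaD strain · Compound – single dose 10 µM compound, 0.25% DMSO · Times – culture preincubation 4 h, compound exposure 48 h, both 30 °C · Detection – optical density (absorbance) at 615 nm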
SDO1 yeast rescue – growth rescue of sdo1-depleted yeast, primary screen, S. cerevisiae, bone marrow failure model; S. cerevisiae sdo1-depleted JHY4D growth rescue, OD600 30 h; stronger effect = higher value; pdr5 snq2 efflux-pump mutant strain; z-score at 10 µM; 140,000 compounds, 0.21% hits; AID 817, 2007;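 active means z-score above 3 at both the 24 hr and the 30 hr optical density reads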
sdo1 rescue conf – SDO1-depleted yeast growth rescue, concentration-response, diseases of bone marrow failure, JHY4D, OD600; OD recovery (test concentration not listed); shares compounds with SDO1 yeast rescue; S. cerevisiae JHY4D (SDO1-depleted) growth rescue, 30 h; stronger effect = higher value; efflux-deficient strain, SNQ2 and PDR5 mutated; 440 compounds, 44% hits; AID 949, 2007;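 active means yeast growth recovered at 30 hours, either rising with dose fitted slope above 0.001 or with average optical density gain above 0.07, some results past the limit were not filed as active; inactive means growth falling with dose or no effect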
Each line names hits and unclear results; the compound was inactive in the other large screens (follow-up assays come after a bar, where shown). Hits are enriched below; roughly 2.1% of the tested compounds scored in any of these assays.

Cc1cccc(-c2cc3nc(-c4ccccc4)cc(N4CCC5(CC4)OCCO5)n3n2)c1	none (no result: Phagocyt inh, Yeast lifespan up)
O=C(Nc1ccc2c(c1)OCO2)C1CCCN(S(=O)(=O)Cc2ccccc2)C1 (configuration not stated)	none | sdo1 rescue conf 0.082
Cc1cc(C)nc(SCC(=O)c2cc3ccccc3oc2=O)n1	none
COc1ccc(Nc2cnn(-c3nc4ccccc4s3)c(=O)c2Cl)cc1	Yeast growth inh 78 (no result: MRP reversal)
Nc1ccc(SC(F)(F)F)cc1C(=O)c1ccccc1	Yeast growth inh 57
CCN(CC)Cc1c(O)c(Cl)cc2c3c(c(=O)oc12)CCCC3	none (no result: Phagocyt inh)
COC(=O)C1CCN(C(=O)CCCOc2ccccc2)CC1	none | sdo1 rescue conf inactive
CCN1C(c2ccccc2)C(C)C(=O)C(C)C1c1ccccc1 (configuration not stated)	none
Cc1ccc2c(c1)sc[n+]2Cc1ccccc1	none (no result: MRP reversal, Phagocyt inh)
O=C(CSc1ccc2nnc(-c3ccncc3)n2n1)NCc1ccco1	none
Clc1ccc(OCc2nc(-c3ccccn3)n[nH]2)cc1	none
CC(NC(=O)/C(=C/c1cccc([N+](=O)[O-])c1)NC(=O)c1ccco1)C(=O)O (configuration not stated)	none (no result: MRP reversal)
CCOC(=O)c1cnn(Cc2ccccc2)c1N	SDO1 yeast rescue 6.1 (no result: Phagocyt inh, Yeast lifespan up) | sdo1 rescue conf inactive
CCCCOC(=O)c1ccc(NC(C)=O)cc1	none (no result: MRP reversal)
O=C(CSc1ncn[nH]1)N1CCN(c2nnc(-c3ccccc3)c3ccccc23)CC1	none (no result: MRP reversal)
Cc1n[nH]c(C)c1S(=O)(=O)N1CCCC(C(=O)Nc2ccc3c(c2)OCCO3)C1 (configuration not stated)	none | sdo1 rescue conf 0.094
COc1ccc(NC(=O)C2CCCCN2S(=O)(=O)c2ccc(F)cc2)cc1 (configuration not stated)	none | sdo1 rescue conf inactive
Cn1nnnc1SCC(=O)NC1CCCCC1	none | sdo1 rescue conf inactive
COc1ccc(OC)c2[nH]c(=O)c(CCNC(=O)c3ccc(Br)o3)cc12	MRP1 act 4.7
N#Cc1cccc(NC(=O)CC2CCCCC2)c1	none
O=C1CC(N2CCCCC2)C(=O)N1c1ccccc1 (configuration not stated)	none (no result: Phagocyt inh, Yeast lifespan up)
CNc1oc(-c2ccccc2Cl)nc1P(=O)(c1ccccc1)c1ccccc1	MRP1 act 4.7 (no result: MRP reversal)
O=C(CSc1nnc(-c2ccco2)n1Cc1ccco1)NCc1cccs1	SDO1 yeast rescue 6.5 | sdo1 rescue conf 0.071
CCC(C)NCc1ccc(C(=O)OC)o1 (configuration not stated)	none (no result: Phagocyt inh)
Cc1ccnc(SCc2cc(=O)c(OC(=O)c3ccco3)co2)n1	Yeast lifespan up 42 (no result: MRP reversal)
CCCCN(C)C(=O)c1cc2cc3ccc(OC)cc3nc2s1	SDO1 yeast rescue 16 | sdo1 rescue conf 0.076
Cc1ccc(C)c(N2CCN(C(=O)Cc3ccc(-n4c(=O)[nH]c5ccsc5c4=O)cc3)CC2)c1	MRP1 act 9.6 (no result: MRP reversal)
O=C(c1ccccc1)c1ccc(OCC(O)CN2CCOCC2)cc1 (configuration not stated)	none (no result: MRP1 act, Phagocyt inh, Yeast growth inh, Yeast lifespan up, SDO1 yeast rescue)
CCCSc1nc(C)cc(=O)[nH]1	none
Cc1cnc(C(=O)Nc2ccccc2C(=O)N2CCOCC2)cn1	none
Cc1nn(Cc2ccc(Cl)cc2)c(C)c1NC(=O)CSc1n[nH]c(C)c1[N+](=O)[O-]	SDO1 yeast rescue 12 (no result: MRP reversal) | sdo1 rescue conf 0.06
COc1cccc(CNC(=O)c2cc3oc4ccccc4c3n2C)c1OC	none
COc1ccc(OC)c(C2=NOC(C(=O)NCc3ccco3)C2)c1 (configuration not stated)	SDO1 yeast rescue 7.6 | sdo1 rescue conf inactive
c1ccc(Oc2cccc(NC3=NCCC3)c2)cc1	SDO1 yeast rescue 15 | sdo1 rescue conf inactive
